Measurements taken from ChEMBL document CHEMBL4359864, “The synthesis and in vitro biological evaluation of novel fluorinated tetrahydrobenzo[j]phenanthridine-7,12-diones against Mycobacterium tuberculosis” (Eur J Med Chem, 2019).
≈ marks a conversion by molar mass, not a printed value.

Legend:
[1] = test system: Mycobacterium tuberculosis; assay: Antibacterial activity against Mycobacterium tuberculosis H37Ra ATCC 25177 incubated for 7 days by resazurin dye based fluorimetric assay; type: functional, organism-based; conditions: H37Ra ATCC 25177, 168 h
Outline: (§1)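 Resazurin microtiter assay: compounds from 10 mM DMSO stock, twofold serial dilutions from 64 µM final in growth medium, in triplicate. Inoculum from frozen glycerol stocks. Exposure 24 h, or 7 days for Mtb H37Ra (7H9 + 0.5% glycerol + 10% OADC). Then 0.01% resazurin was added and plates were incubated at 37°C until pink. Fluorescence read at ex 550/em 590 nm; mean of triplicates.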

[2] = test system: Mycobacterium tuberculosis; assay: Antimycobacterial activity against Mycobacterium tuberculosis H37Ra lux incubated for 7 days by luminometric assay; type: functional, organism-based; conditions: 168 h
Outline: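 Twofold serial dilutions in 7H9/OADC/glycerol, in triplicate, inoculated with a suspension of 10.000 RLU per mL. After 7 days, n-decanal (1% v/v in ethanol) was added and luminescence read. IC50 and MIC (90% growth reduction) were derived from the mean of triplicates.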

Escherichia coli = assay: Antibacterial activity against Escherichia coli ATCC 8739 incubated for 24 hrs by resazurin dye based fluorimetric assay; type: functional, organism-based; conditions: ATCC 8739, ATCC 8739, 24 h; outline: as §1
Pseudomonas aeruginosa = assay: Antibacterial activity against Pseudomonas aeruginosa ATCC 9027 incubated for 24 hrs by resazurin dye based fluorimetric assay; type: functional, organism-based; conditions: ATCC 9027, 24 h; outline: as §1
Klebsiella pneumoniae = assay: Antibacterial activity against Klebsiella pneumoniae ATCC 13883 incubated for 24 hrs by resazurin dye based fluorimetric assay; type: functional, organism-based; conditions: ATCC 13883, 24 h; outline: as §1
Enterococcus faecium = assay: Antibacterial activity against Enterococcus faecium ATCC 19434 incubated for 24 hrs by resazurin dye based fluorimetric assay; type: functional, organism-based; conditions: ATCC 19434, 24 h; outline: as §1
Staphylococcus aureus = assay: Antibacterial activity against Staphylococcus aureus ATCC 6538 incubated for 24 hrs by resazurin dye based fluorimetric assay; type: functional, organism-based; conditions: ATCC 6538, 24 h; outline: as §1
Streptococcus pneumoniae = assay: Antibacterial activity against Streptococcus pneumoniae ATCC BAA-334 incubated for 24 hrs by resazurin dye based fluorimetric assay; type: functional, organism-based; conditions: ATCC BAA-334, 24 h; outline: as §1
[3] = Cytotoxicity against mouse J774A.1 cells assessed as reduction in cell viability incubated for 24 hrs by neutral red uptake assay; type: cell-based, J774.A1
Outline: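 J774A.1 cells in DMEM + 10% iFCS, 37°C, 5% CO2, seeded at 40.000 cells/well and left overnight. Twofold dilutions from 128 µM final; 24 h exposure. Neutral red uptake for 3 h, dye extracted with 1:1 ethanol/acetic acid, OD read at 530 nm (reference 620 nm). CC50 = 50% reduction in uptake; mean of triplicates.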

Mycobacterium marinum = assay: Antimycobacterial activity against Mycobacterium marinum NCTC 2275 by resazurin dye based fluorimetric assay; type: functional, organism-based
Outline: (§2)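 Resazurin microtiter method as for the bacterial panel. Mycobacteria grown in 7H9 with 10% OADC and 0.5% glycerol; for BCG, 0.05% Tween 80 replaced the glycerol. Cultures were sonicated and needle-passed to single cells. Incubation at 37°C, or 32°C for M. marinum. Fluorescence read at ex 550/em 590 nm; mean of triplicates.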

[4] = Antimycobacterial activity against Mycobacterium avium subsp. avium ATCC 25291 by resazurin dye based fluorimetric assay; type: functional; outline: as §2
CYP450 [5] = target: T1, CYP450 (Homo sapiens, UniProt P04798+P05177+P05181+P08684+P10632+P10635+P11509+P11712+P13584+P20813+P20815+P20853+P24462+P24903+P33260+P33261+P51589+P78329+P98187+Q02928+Q08477+Q16678+Q16696+Q5TCH4+Q6VVX0+Q7Z449+Q8TAV3+Q96SQ9+Q9HB55); assay: Microsomal stability in human liver microsomes assessed as CYP450-mediated metabolism by measuring compound remaining at 5 uM and measured for 15 mins in presence of NADPH by UPLC-MS/MS analysis (reference value: 100%); type: ADME; conditions: read-out: Stability
Outline: (§3)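 Compound at 5 µM with 0.5 mg/mL liver microsomes in PBS. Phase I was started with 1 mM NADPH; phase II used 2 mM UDPGA. Diclofenac served as reference. Samples taken at 0, 15, 30 and 60 min were quenched in ice-cold acetonitrile, centrifuged at 4°C and analysed by LC-MS. Mean of at least two replicates ± SD.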

CYP450 [6] = target: T1, CYP450; assay: Microsomal stability in human liver microsomes assessed as CYP450-mediated metabolism by measuring compound remaining at 5 uM and measured for 30 mins in presence of NADPH by UPLC-MS/MS analysis (reference value: 100%); type: ADME; conditions: read-out: Stability; outline: as §3
CYP450 [7] = target: T1, CYP450; assay: Microsomal stability in human liver microsomes assessed as CYP450-mediated metabolism by measuring compound remaining at 5 uM and measured for 60 mins in presence of NADPH by UPLC-MS/MS analysis (reference value: 100%); type: ADME; conditions: read-out: Stability; outline: as §3
UGT [8] = target: T2, UGT (Homo sapiens, UniProt O60656+O75310+O75795+P06133+P0DTE4+P0DTE5+P16662+P19224+P22309+P22310+P35503+P35504+P36537+P54855+Q6UWM9+Q9BY64+Q9HAW7+Q9HAW8+Q9HAW9); assay: Microsomal stability in human liver microsomes assessed as UGT-mediated metabolism by measuring compound remaining at 5 uM and measured for 15 mins in presence of UDPGA by UPLC-MS/MS analysis (reference value: 100%); type: ADME; conditions: read-out: Stability; outline: as §3
UGT [9] = target: T2, UGT; assay: Microsomal stability in human liver microsomes assessed as UGT-mediated metabolism by measuring compound remaining at 5 uM and measured for 30 mins in presence of UDPGA by UPLC-MS/MS analysis (reference value: 100%); type: ADME; conditions: read-out: Stability; outline: as §3
UGT [10] = target: T2, UGT; assay: Microsomal stability in human liver microsomes assessed as UGT-mediated metabolism by measuring compound remaining at 5 uM and measured for 60 mins in presence of UDPGA by UPLC-MS/MS analysis (reference value: 100%); type: ADME; conditions: read-out: Stability; outline: as §3
CYP450 [11] = assay: Microsomal stability in mouse liver microsomes assessed as CYP450-mediated metabolism by measuring compound remaining at 5 uM and measured for 15 mins in presence of NADPH by UPLC-MS/MS analysis (reference value: 100%); type: ADME; conditions: read-out: Stability; outline: as §3
CYP450 [12] = assay: Microsomal stability in mouse liver microsomes assessed as CYP450-mediated metabolism by measuring compound remaining at 5 uM and measured for 30 mins in presence of NADPH by UPLC-MS/MS analysis (reference value: 100%); type: ADME; conditions: read-out: Stability; outline: as §3
CYP450 [13] = assay: Microsomal stability in mouse liver microsomes assessed as CYP450-mediated metabolism by measuring compound remaining at 5 uM and measured for 60 mins in presence of NADPH by UPLC-MS/MS analysis (reference value: 100%); type: ADME; conditions: read-out: Stability; outline: as §3
UGT [14] = assay: Microsomal stability in mouse liver microsomes assessed as UGT-mediated metabolism by measuring compound remaining at 5 uM and measured for 15 mins in presence of UDPGA by UPLC-MS/MS analysis (reference value: 100%); type: ADME; conditions: read-out: Stability; outline: as §3
UGT [15] = assay: Microsomal stability in mouse liver microsomes assessed as UGT-mediated metabolism by measuring compound remaining at 5 uM and measured for 30 mins in presence of UDPGA by UPLC-MS/MS analysis (reference value: 100%); type: ADME; conditions: read-out: Stability; outline: as §3
UGT [16] = assay: Microsomal stability in mouse liver microsomes assessed as UGT-mediated metabolism by measuring compound remaining at 5 uM and measured for 60 mins in presence of UDPGA by UPLC-MS/MS analysis (reference value: 100%); type: ADME; conditions: read-out: Stability; outline: as §3
[17] = Selectivity index, ratio of […] for cytotoxicity against mouse J774A.1 cells; type: toxicity, cell-based; conditions: read-out: Selectivity Index

Row | SMILES | IC50 [1] | IC50 [2] | MIC90 [2] | IC50 (Escherichia coli) | IC50 (Pseudomonas aeruginosa) | IC50 (Klebsiella pneumoniae) | IC50 (Enterococcus faecium) | IC50 (Staphylococcus aureus) | IC50 (Streptococcus pneumoniae) | CC50 at 24 h [3] | IC50 (Mycobacterium marinum) | IC50 [4] | remaining at 0.25 h, 5 µM (CYP450 [5]) | remaining at 0.5 h, 5 µM (CYP450 [6]) | remaining at 1 h, 5 µM (CYP450 [7]) | remaining at 0.25 h, 5 µM (UGT [8]) | remaining at 0.5 h, 5 µM (UGT [9]) | remaining at 1 h, 5 µM (UGT [10]) | remaining at 0.25 h, 5 µM (CYP450 [11]) | remaining at 0.5 h, 5 µM (CYP450 [12]) | also measured
1 | NNC(=O)c1ccncc1 [ISONIAZID] | < 0.25 µM | 0.11 µM | 0.31 µM (≈ 0.0425 µg/mL) | – | – | – | – | – | – | – | – | – | – | – | – | – | – | – | – | – | –
2 | O=C1C2=C(C(=O)c3c1cnc1ccc(F)cc31)C1CCC2C1 (stereo unspecified) | 4 to 8 µM | 6.93 µM | 57.3 µM (≈ 16.8 µg/mL) | > 64 µM | > 64 µM | > 64 µM | > 64 µM | > 64 µM | 32 to 64 µM | > 128 µM | 5.04 µM | 0.24 µM | 100% | 100% | 100% | 92% | 79% | 64% | 100% | 100% | remaining at 1 h, 5 µM (CYP450 [13]): 100%; remaining at 0.25 h, 5 µM (UGT [14]): 96%; remaining at 0.5 h, 5 µM (UGT [15]): 92%; remaining at 1 h, 5 µM (UGT [16]): 72%
3 | C[C@H]1c2cccc(O)c2C(=O)C2=C(O)[C@]3(O)C(=O)C(C(N)=O)=C(O)[C@@H](N(C)C)[C@@H]3[C@@H](O)[C@@H]21 [DOXYCYCLINE] | – | – | – | – | – | – | – | < 0.25 µM | > 0.25 µM | – | – | – | – | – | – | – | – | – | – | – | –
4 | O=C1C2=C(C(=O)c3c1cnc1cc(F)ccc31)C1CCC2C1 (stereo unspecified) | 1 to 2 µM | 1.8 µM | 10.2 µM (≈ 3 µg/mL) | > 64 µM | > 64 µM | > 64 µM | > 64 µM | > 64 µM | 32 to 64 µM | 35.2 µM | 3.22 µM | 0.43 µM | 100% | 100% | 100% | 79% | 76% | 60% | 100% | 100% | selectivity ratio [17]: 3.44; remaining at 1 h, 5 µM (CYP450 [13]): 100%; remaining at 0.25 h, 5 µM (UGT [14]): 89%; remaining at 0.5 h, 5 µM (UGT [15]): 88%; remaining at 1 h, 5 µM (UGT [16]): 73%
5 | CC/C(=C(\c1ccccc1)c1ccc(OCCN(C)C)cc1)c1ccccc1 [TAMOXIFEN] | – | – | – | – | – | – | – | – | – | 11.1 µM | – | – | – | – | – | – | – | – | – | – | –
6 | CN[C@H](CC(C)C)C(=O)N[C@H]1C(=O)N[C@@H](CC(N)=O)C(=O)N[C@H]2C(=O)N[C@H]3C(=O)N[C@H](C(=O)N[C@H](C(=O)O)c4cc(O)cc(O)c4-c4cc3ccc4O)[C@H](O)c3ccc(c(Cl)c3)Oc3cc2cc(c3O[C@@H]2O[C@H](CO)[C@@H](O)[C@H](O)[C@H]2O[C@H]2C[C@](C)(N)[C@H](O)[C@H](C)O2)Oc2ccc(cc2Cl)[C@H]1O [VANCOMYCIN] | – | – | – | – | – | – | > 0.5 µM | – | – | – | – | – | – | – | – | – | – | – | – | – | –
